Source: PMC4764504 (Journal of medicinal chemistry, 2015)
Several values for one entry are separate records, joined by “and”; a condition that tells them apart may be missing. Equal entries are not always repeated.

Key:
[1] = test system: BALB/c Mice with Subcutaneous Flank DBT Tumors; test: Whole body biodistribution in mice with subcutaneous DBT gliomas; assay type: in vivo, mouse; settings: for biodistribution, tumor uptake: subcutaneous DBT tumor
How it was run: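 Male BALB/c mice carried subcutaneous flank DBT tumors (5 × 10⁵ cells) and were used at day 14. Under 1% isoflurane–oxygen, each received ~56 μCi (2.07 MBq) of ⁷⁶Br-labelled or 45 μCi (1.67 MBq) of ¹²³I-labelled test compound by tail vein in 0.9% saline. Mice were killed at 5 min, 30 min, 1, 3 and 24 h (n = 4 per time). Tissues were weighed and γ-counted with decay correction, giving % ID/g.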

DBT glioma cells = test: Competitive amino acid cell uptake assays; assay type: cell-based, mouse; settings: 60 s, 37 °C
How it was run: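 Mouse DBT glioma cells were seeded at 1 × 10⁵ cells/well and grown 48 h in 10% FBS DMEM under 5% CO₂. Cells were washed twice in 37 °C buffer, then exposed for 60 s at 37 °C, pH 7.40, to the radiotracer. Buffers were Na phosphate-buffered saline or choline-substituted Na-free buffer. Controls had 10 mM sucrose; BCH was 10 mM. Cells were washed with ice-cold buffer, lysed in 0.2% SDS/0.2 M NaOH, γ-counted, and normalized to added activity and BCA protein. Values are % of control, triplicate × two plates.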

C[C@](N)(/C=C/[123I])C(=O)O [[^123I]8, (S)-amino-2-methyl-4-[^123I]iodo-3-(E)-butenoic acid, reference compound]
biodistribution, blood ([1]; 5 min after i.v. injection): 3.86 ± 0.50 % ID/g | biodistribution, blood ([1]; 30 min after i.v. injection): 1.07 ± 0.16 % ID/g | biodistribution, blood ([1]; 1 h after i.v. injection): 0.37 ± 0.05 % ID/g | biodistribution, blood ([1]; 3 h after i.v. injection): 0.07 ± 0.02 % ID/g | biodistribution, blood ([1]; 24 h after i.v. injection): 0.0005 ± 0.0000 % ID/g | biodistribution, bone ([1]; 5 min after i.v. injection): 1.94 ± 0.28 % ID/g | biodistribution, bone ([1]; 30 min after i.v. injection): 1.20 ± 0.21 % ID/g | biodistribution, bone ([1]; 1 h after i.v. injection): 0.55 ± 0.39 % ID/g | biodistribution, bone ([1]; 3 h after i.v. injection): 0.39 ± 0.35 % ID/g | biodistribution, bone ([1]; 24 h after i.v. injection): 0.0042 ± 0.0020 % ID/g | biodistribution, brain ([1]; 5 min after i.v. injection): 0.27 ± 0.03 % ID/g | biodistribution, brain ([1]; 30 min after i.v. injection): 0.17 ± 0.04 % ID/g | biodistribution, brain ([1]; 1 h after i.v. injection): 0.27 ± 0.35 % ID/g | biodistribution, brain ([1]; 3 h after i.v. injection): 0.07 ± 0.00 % ID/g | biodistribution, brain ([1]; 24 h after i.v. injection): 0.0010 ± 0.0003 % ID/g | biodistribution, fat ([1]; 5 min after i.v. injection): 0.87 ± 0.26 % ID/g | biodistribution, fat ([1]; 30 min after i.v. injection): 0.22 ± 0.09 % ID/g | biodistribution, fat ([1]; 1 h after i.v. injection): 0.19 ± 0.07 % ID/g | biodistribution, fat ([1]; 3 h after i.v. injection): 0.04 ± 0.01 % ID/g | biodistribution, heart ([1]; 5 min after i.v. injection): 2.30 ± 0.02 % ID/g | biodistribution, heart ([1]; 30 min after i.v. injection): 1.78 ± 0.35 % ID/g | biodistribution, heart ([1]; 1 h after i.v. injection): 0.90 ± 0.06 % ID/g | biodistribution, heart ([1]; 3 h after i.v. injection): 0.18 ± 0.05 % ID/g | biodistribution, heart ([1]; 24 h after i.v. injection): 0.0005 ± 0.0005 % ID/g | biodistribution, kidney ([1]; 5 min after i.v. injection): 31.27 ± 6.91 % ID/g | biodistribution, kidney ([1]; 30 min after i.v. injection): 9.90 ± 3.24 % ID/g | biodistribution, kidney ([1]; 1 h after i.v. injection): 2.68 ± 0.55 % ID/g | biodistribution, kidney ([1]; 3 h after i.v. injection): 0.39 ± 0.09 % ID/g | biodistribution, kidney ([1]; 24 h after i.v. injection): 0.0032 ± 0.0017 % ID/g | biodistribution, liver (all) ([1]; 5 min after i.v. injection): 2.83 ± 0.25 % ID/g | biodistribution, liver (all) ([1]; 30 min after i.v. injection): 0.91 ± 0.20 % ID/g | biodistribution, liver (all) ([1]; 1 h after i.v. injection): 0.25 ± 0.03 % ID/g | biodistribution, liver (all) ([1]; 3 h after i.v. injection): 0.07 ± 0.02 % ID/g | biodistribution, liver (all) ([1]; 24 h after i.v. injection): 0.0006 ± 0.0002 % ID/g | biodistribution, lung ([1]; 5 min after i.v. injection): 3.54 ± 0.31 % ID/g | biodistribution, lung ([1]; 30 min after i.v. injection): 1.01 ± 0.28 % ID/g | biodistribution, lung ([1]; 1 h after i.v. injection): 0.33 ± 0.06 % ID/g | biodistribution, lung ([1]; 3 h after i.v. injection): 0.06 ± 0.02 % ID/g | biodistribution, lung ([1]; 24 h after i.v. injection): 0.0007 ± 0.0006 % ID/g | biodistribution, muscle ([1]; 5 min after i.v. injection): 1.65 ± 0.05 % ID/g | biodistribution, muscle ([1]; 30 min after i.v. injection): 1.41 ± 0.22 % ID/g | biodistribution, muscle ([1]; 1 h after i.v. injection): 0.68 ± 0.17 % ID/g | biodistribution, muscle ([1]; 3 h after i.v. injection): 0.12 ± 0.06 % ID/g | biodistribution, muscle ([1]; 24 h after i.v. injection): 0.0011 ± 0.0006 % ID/g | biodistribution, pancreas ([1]; 5 min after i.v. injection): 29.26 ± 8.15 % ID/g | biodistribution, pancreas ([1]; 30 min after i.v. injection): 21.03 ± 4.38 % ID/g | biodistribution, pancreas ([1]; 1 h after i.v. injection): 5.75 ± 1.20 % ID/g | biodistribution, pancreas ([1]; 3 h after i.v. injection): 0.99 ± 0.46 % ID/g | biodistribution, pancreas ([1]; 24 h after i.v. injection): 0.0052 ± 0.0021 % ID/g | biodistribution, spleen ([1]; 5 min after i.v. injection): 3.92 ± 0.99 % ID/g | biodistribution, spleen ([1]; 30 min after i.v. injection): 2.23 ± 0.34 % ID/g | biodistribution, spleen ([1]; 1 h after i.v. injection): 0.68 ± 0.12 % ID/g | biodistribution, spleen ([1]; 3 h after i.v. injection): 0.15 ± 0.05 % ID/g | biodistribution, spleen ([1]; 24 h after i.v. injection): 0.0012 ± 0.0010 % ID/g | biodistribution, tumor uptake ([1]; 5 min after i.v. injection): 2.8 ± 0.8 % ID/g and 2.78 ± 0.83 % ID/g | biodistribution, tumor uptake ([1]; 30 min after i.v. injection): 2.7 ± 0.6 % ID/g and 2.68 ± 0.56 % ID/g | biodistribution, tumor uptake ([1]; 1 h after i.v. injection): 1.53 ± 0.66 % ID/g | biodistribution, tumor uptake ([1]; 3 h after i.v. injection): 0.65 ± 0.16 % ID/g | biodistribution, tumor uptake ([1]; 24 h after i.v. injection): 0.0012 ± 0.0007 % ID/g | biodistribution, thyroid ([1]; thyroid, 5 min after i.v. injection): 2.51 ± 0.39 % ID/g | thyroid uptake ([1]; thyroid, 5 min after injection): 2.5 ± 0.4 % ID/organ | biodistribution, thyroid ([1]; thyroid, 30 min after i.v. injection): 1.38 ± 0.38 % ID/g | biodistribution, thyroid ([1]; thyroid, 1 h after i.v. injection): 0.97 ± 0.28 % ID/g | biodistribution, thyroid ([1]; thyroid, 3 h after i.v. injection): 0.65 ± 0.29 % ID/g | thyroid activity ([1]; thyroid, 3 h after injection): approximately 0.7 % ID/organ | biodistribution, thyroid ([1]; thyroid, 24 h after i.v. injection): 0.6527 ± 0.2135 % ID/g | thyroid activity ([1]; thyroid, 24 h after injection): approximately 0.7 % ID/organ | thyroid activity as share of the administered activity ([1]; thyroid, 24 h after injection): less than 1% | uptake relative to control (DBT glioma cells; Na BCH condition (BCH 10 mM, system L inhibitor, sodium buffer)): 39 ± 12% | uptake compared to sodium control (DBT glioma cells; choline + BCH (sodium-free, Cho-BCH)): 31 ± 12% | uptake compared to the sodium control (DBT glioma cells; choline control (sodium-free, Cho-sucrose)): 33 ± 6.6% | uptake relative to the control (DBT glioma cells; in the presence of MeAIB (10 mM, system A inhibitor), sodium buffer): 25 ± 3.4%
